Measured values reported in ChEMBL document CHEMBL3232924, “Synthesis and biological evaluation of novel bis-aromatic amides as novel PTP1B inhibitors” (Bioorg Med Chem Lett, 2014).
Active and inactive are the calls of the source. No cut-off for these calls is given here.

Legend:
[1] = molecular target: T1, Tyrosine-protein phosphatase non-receptor type 11 (Homo sapiens) (UniProt Q06124); experiment: Inhibition of SHP-2 (unknown origin) using 3-o-methylfluorescein phosphate as substrate at 20 ug/ml
T1 sequence (whole entry): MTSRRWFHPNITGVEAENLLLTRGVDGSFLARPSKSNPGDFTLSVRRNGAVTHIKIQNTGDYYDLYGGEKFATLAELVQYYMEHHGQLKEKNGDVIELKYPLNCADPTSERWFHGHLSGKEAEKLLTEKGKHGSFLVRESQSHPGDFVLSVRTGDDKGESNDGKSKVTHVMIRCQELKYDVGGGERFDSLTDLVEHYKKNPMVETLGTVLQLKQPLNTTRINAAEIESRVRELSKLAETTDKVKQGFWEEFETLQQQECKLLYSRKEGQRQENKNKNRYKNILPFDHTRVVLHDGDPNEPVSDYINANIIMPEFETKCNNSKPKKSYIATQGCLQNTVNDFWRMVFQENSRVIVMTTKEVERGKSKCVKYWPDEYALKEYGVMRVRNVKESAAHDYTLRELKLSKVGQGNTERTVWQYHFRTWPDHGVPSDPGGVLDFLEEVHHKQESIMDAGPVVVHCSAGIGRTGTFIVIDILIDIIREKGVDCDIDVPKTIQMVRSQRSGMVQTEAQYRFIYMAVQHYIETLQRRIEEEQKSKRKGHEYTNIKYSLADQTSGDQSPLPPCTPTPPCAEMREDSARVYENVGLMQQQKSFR

[2] = molecular target: T2, Tyrosine-protein phosphatase non-receptor type 1 (Homo sapiens) (UniProt P18031); experiment: Inhibition of PTP1B (unknown origin) using pNPP as substrate at 20 ug/ml
T2 sequence (whole entry): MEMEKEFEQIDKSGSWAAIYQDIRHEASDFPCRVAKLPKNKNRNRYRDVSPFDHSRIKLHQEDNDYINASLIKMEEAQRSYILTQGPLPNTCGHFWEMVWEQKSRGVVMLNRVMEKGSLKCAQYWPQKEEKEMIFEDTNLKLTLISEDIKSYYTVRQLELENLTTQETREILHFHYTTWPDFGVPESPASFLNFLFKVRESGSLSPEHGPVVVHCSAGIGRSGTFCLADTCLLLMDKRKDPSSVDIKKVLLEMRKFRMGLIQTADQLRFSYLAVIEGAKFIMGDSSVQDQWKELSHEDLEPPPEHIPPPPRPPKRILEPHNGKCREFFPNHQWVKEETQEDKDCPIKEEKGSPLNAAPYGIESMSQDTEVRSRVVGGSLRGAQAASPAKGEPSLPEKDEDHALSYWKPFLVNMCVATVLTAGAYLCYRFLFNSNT

[3] = molecular target: T3, Tyrosine-protein phosphatase non-receptor type 2 (Homo sapiens, UniProt P17706); experiment: Inhibition of TCPTP (unknown origin) using pNPP as substrate
T3 sequence (P17706 whole entry): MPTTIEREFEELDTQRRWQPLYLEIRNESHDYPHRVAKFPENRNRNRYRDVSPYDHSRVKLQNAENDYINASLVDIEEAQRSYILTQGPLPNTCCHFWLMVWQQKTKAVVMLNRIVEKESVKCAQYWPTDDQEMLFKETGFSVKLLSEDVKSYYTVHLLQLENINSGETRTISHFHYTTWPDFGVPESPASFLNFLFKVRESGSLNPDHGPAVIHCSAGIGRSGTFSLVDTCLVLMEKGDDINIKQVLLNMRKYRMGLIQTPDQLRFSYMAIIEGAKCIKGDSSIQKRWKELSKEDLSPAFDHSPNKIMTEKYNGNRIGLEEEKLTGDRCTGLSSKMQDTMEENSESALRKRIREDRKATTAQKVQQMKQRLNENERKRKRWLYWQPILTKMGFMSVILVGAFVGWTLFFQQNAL

Homo sapiens = species: Homo sapiens; experiment: Selectivity ratio of IC50 for TCPTP (unknown origin) to IC50 for PTP1B (unknown origin)
Method in brief: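 Colorimetric assay with pNPP as substrate, run the same way for PTP1B and TCPTP. IC50 was obtained by regression analysis and reported as mean ± SD of three replications. The selectivity ratio is TCPTP IC50 divided by PTP1B IC50.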

[4] = molecular target: Receptor-type tyrosine-protein phosphatase F (Homo sapiens, UniProt P10586); experiment: Inhibition of LAR (unknown origin) using 3-o-methylfluorescein phosphate as substrate at 20 ug/ml
Receptor-type tyrosine-protein phosphatase F, sequence (P10586 whole entry): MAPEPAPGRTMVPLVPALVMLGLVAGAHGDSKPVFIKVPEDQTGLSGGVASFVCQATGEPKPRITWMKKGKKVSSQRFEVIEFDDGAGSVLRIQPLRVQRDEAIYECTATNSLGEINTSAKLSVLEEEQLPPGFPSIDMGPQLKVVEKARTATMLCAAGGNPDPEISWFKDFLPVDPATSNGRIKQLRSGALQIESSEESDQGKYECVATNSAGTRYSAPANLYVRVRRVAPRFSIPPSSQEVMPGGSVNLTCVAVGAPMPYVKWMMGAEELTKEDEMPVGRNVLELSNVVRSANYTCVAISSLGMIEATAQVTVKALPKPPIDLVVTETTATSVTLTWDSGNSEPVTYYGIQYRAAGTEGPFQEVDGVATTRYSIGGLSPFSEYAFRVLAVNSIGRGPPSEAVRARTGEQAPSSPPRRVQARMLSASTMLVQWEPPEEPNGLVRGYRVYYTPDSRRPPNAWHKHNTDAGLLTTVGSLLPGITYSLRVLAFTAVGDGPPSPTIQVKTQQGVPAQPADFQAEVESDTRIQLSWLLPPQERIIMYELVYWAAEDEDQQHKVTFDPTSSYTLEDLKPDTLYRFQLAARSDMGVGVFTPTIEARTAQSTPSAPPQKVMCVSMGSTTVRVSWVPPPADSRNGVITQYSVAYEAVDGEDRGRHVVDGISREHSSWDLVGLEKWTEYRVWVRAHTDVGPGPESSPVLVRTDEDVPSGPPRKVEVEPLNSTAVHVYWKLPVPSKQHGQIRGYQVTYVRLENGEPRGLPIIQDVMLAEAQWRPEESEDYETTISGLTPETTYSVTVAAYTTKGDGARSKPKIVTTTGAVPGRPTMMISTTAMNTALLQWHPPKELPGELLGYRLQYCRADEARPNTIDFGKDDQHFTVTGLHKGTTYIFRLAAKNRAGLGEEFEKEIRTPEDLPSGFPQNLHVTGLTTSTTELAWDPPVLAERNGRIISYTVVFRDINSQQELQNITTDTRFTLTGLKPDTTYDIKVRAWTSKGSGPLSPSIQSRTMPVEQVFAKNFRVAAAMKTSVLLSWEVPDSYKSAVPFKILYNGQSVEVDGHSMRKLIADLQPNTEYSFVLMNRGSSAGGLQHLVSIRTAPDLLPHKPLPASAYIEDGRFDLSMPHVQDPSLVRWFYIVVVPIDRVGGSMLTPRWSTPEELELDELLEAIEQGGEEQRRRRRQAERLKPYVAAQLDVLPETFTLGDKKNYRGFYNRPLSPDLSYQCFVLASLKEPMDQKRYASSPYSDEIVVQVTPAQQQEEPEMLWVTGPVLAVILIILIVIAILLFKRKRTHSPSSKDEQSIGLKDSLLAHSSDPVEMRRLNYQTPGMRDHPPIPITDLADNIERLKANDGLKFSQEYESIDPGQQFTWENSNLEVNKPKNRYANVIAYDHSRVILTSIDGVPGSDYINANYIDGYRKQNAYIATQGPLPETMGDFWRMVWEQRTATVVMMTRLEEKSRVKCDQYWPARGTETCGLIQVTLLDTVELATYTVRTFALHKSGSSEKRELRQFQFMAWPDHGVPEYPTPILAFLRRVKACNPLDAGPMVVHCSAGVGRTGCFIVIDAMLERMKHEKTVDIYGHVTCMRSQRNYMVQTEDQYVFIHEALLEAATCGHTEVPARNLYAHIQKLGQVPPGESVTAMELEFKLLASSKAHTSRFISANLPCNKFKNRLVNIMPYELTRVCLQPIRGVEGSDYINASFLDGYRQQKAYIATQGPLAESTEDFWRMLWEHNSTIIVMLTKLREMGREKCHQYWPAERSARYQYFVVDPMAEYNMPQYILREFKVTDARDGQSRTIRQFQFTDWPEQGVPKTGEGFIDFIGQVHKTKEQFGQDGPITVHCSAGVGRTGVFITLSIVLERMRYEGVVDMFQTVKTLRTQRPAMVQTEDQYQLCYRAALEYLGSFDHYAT

[5] = molecular target: T4, Tyrosine-protein phosphatase non-receptor type 1 (Homo sapiens, UniProt P18031); experiment: Inhibition of PTP1B (unknown origin) using pNPP as substrate
T4 sequence (P18031 whole entry): T2 sequence (whole entry)

[6] = molecular target: T5, Tyrosine-protein phosphatase non-receptor type 6 (Homo sapiens, UniProt P29350); experiment: Inhibition of SHP-1 (unknown origin) using 3-o-methylfluorescein phosphate as substrate at 20 ug/ml
T5 sequence (P29350 whole entry): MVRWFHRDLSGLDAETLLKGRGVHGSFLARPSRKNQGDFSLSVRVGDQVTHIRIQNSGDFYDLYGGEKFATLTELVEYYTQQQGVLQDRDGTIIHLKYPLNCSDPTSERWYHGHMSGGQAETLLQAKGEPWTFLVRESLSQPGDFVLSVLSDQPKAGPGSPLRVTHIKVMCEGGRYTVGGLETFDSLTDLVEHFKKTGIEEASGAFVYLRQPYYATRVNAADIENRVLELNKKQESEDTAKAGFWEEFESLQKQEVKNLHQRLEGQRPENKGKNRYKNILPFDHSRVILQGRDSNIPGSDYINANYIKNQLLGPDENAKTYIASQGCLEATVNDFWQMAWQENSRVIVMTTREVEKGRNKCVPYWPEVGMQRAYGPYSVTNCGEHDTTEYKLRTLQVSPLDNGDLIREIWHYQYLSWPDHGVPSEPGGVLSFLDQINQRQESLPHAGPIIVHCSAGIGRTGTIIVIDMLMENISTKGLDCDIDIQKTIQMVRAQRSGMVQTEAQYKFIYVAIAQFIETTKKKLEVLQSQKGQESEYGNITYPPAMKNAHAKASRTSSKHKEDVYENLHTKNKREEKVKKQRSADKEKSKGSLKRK

[7] = molecular target: T6, Tyrosine-protein phosphatase non-receptor type 2 (Homo sapiens) (UniProt P17706); experiment: Inhibition of TCPTP (unknown origin) using pNPP as substrate at 20 ug/ml
T6 sequence (whole entry): T3 sequence (P17706 whole entry)

[8] = molecular target: T5, Tyrosine-protein phosphatase non-receptor type 6; experiment: Inhibition of SHP-1 (unknown origin) using 3-o-methylfluorescein phosphate as substrate
Method in brief: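 SHP-1 activity was read with 3-O-methylfluorescein phosphate (OMFP) as substrate. IC50 was derived by regression analysis and given as mean ± SD of three replications.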

[9] = molecular target: T7, Tyrosine-protein phosphatase non-receptor type 11 (Homo sapiens, UniProt Q06124); experiment: Inhibition of SHP-2 (unknown origin) using 3-o-methylfluorescein phosphate as substrate
T7 sequence (Q06124 whole entry): T1 sequence (whole entry)
Method in brief: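 Phosphatase activity was measured with 3-O-methylfluorescein phosphate (OMFP) as substrate, in the same assay format used for SHP-1. IC50 was obtained by regression analysis and reported as mean ± SD of three replicates.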

CHO = experiment: Inhibition of PTP1B in CHO cells overexpressing human insulin receptor assessed as increase in insulin-stimulated tyrosine phosphorylation of insulin receptor beta at 5 to 20 uM by immunoblot analysis; assay type: cell-based; settings: Cricetulus griseus
Method in brief: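 CHO cells overexpressing human insulin receptor were treated with compound, with DMSO as negative control. Tyrosine-phosphorylated insulin receptor β was detected by immunoblot.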

[10] = molecular target: T2, Tyrosine-protein phosphatase non-receptor type 1 (Homo sapiens); experiment: Fast-binding inhibition of PTP1B (unknown origin) using pNPP as substrate
[11] = molecular target: T2, Tyrosine-protein phosphatase non-receptor type 1 (Homo sapiens); experiment: Competitive inhibition of PTP1B (unknown origin) using pNPP as substrate by Lineweaver-Burk plot analysis
Method in brief: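 Kinetic analysis: initial velocities were measured across various pNPP concentrations at several fixed inhibitor concentrations. Inhibition mode was assigned from Lineweaver–Burk double-reciprocal plots.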

Compound	inhibition [2] [%]	inhibition [4] [%]	IC50 [5] [µM]	also measured
O=C(Nc1ccc(-c2ccc(NC(=O)c3ccccc3)cn2)cc1)c1ccccc1	83.9	< 50	5.37	inhibition [1]: < 50%; IC50 [3]: 26.2 µM; Ratio IC50 (Homo sapiens): 4.87; inhibition [6]: < 50%
O=C(Nc1ccc(-c2ccc(NC(=O)c3ccco3)cn2)cc1)c1ccco1	86.4	–	11.1	–
CC(C)CC(=O)Nc1ccc(-c2ccc(NC(=O)CC(C)C)cn2)cc1	58.1	–	26.5	–
O=C(Nc1ccc(-c2ccc(NC(=O)C3CCN(C(=O)c4ccccc4)CC3)cc2)cc1)C1CCN(C(=O)c2ccccc2)CC1	94.1	< 50	2.65	inhibition [1]: < 50%; IC50 [3]: 7.62 µM; Ratio IC50 (Homo sapiens): 2.88; inhibition [6]: < 50%
O=C(Nc1ccc(-c2ccc(NC(=O)C3CCCCC3)cc2)cc1)C1CCCCC1	84.6	–	12.5	–
O=C(Nc1ccc(-c2ccc(NC(=O)C3CCN(C(=O)C4CCCCC4)CC3)cc2)cc1)C1CCN(C(=O)C2CCCCC2)CC1	61	–	14.6	–
CC(C)CC(=O)Nc1ccc(-c2ccc(NC(=O)CC(C)C)cc2)cc1	90.7	–	16.5	–
O=C(Nc1ccc(-c2ccc(NC(=O)c3ccccc3)cc2)cc1)c1ccccc1	95.2	–	12	–
O=C(Nc1ccc(-c2ccc(NC(=O)C3CCNCC3)cc2)cc1)C1CCNCC1	10.3	–	–	–
O=C(Nc1ccc(-c2ccc(NC(=O)c3cccs3)cc2)cc1)c1cccs1	38.1	–	–	–
O=C(Nc1ccc(-c2ccc(NC(=O)c3ccc(F)cc3)cc2)cc1)c1ccc(F)cc1	98.6	–	19	–
COC(=O)c1ccc(-c2ccc(N)cc2)cc1	31.5	–	–	–
O=C(Nc1ccc(-c2ccc(NC(=O)C3CCN(C(=O)c4ccc(F)cc4)CC3)cc2)cc1)C1CCN(C(=O)c2ccc(F)cc2)CC1	95.3	< 50	5.04	inhibition [1]: < 50%; inhibition [7]: < 50%; inhibition [6]: < 50%
COc1cc(C(=O)Nc2ccc(-c3ccc(NC(=O)c4cc(OC)c(OC)c(OC)c4)cc3)cc2)cc(OC)c1OC	47.4	–	–	–
COC(=O)c1ccc(-c2ccc(NC(=O)c3ccccc3)cc2)cc1	69.4	–	10.2	–
O=C(Nc1ccccc1)c1ccc(-c2ccc(C(=O)Nc3ccccc3)cc2)cc1	62.8	–	18.5	–
O=C(Nc1ccc(-c2ccc(NC(=O)c3ccco3)cc2)cc1)c1ccco1	–	< 50	19.3	IC50 [8]: 38.8 µM; IC50 [3]: 51 µM; Ratio IC50 (Homo sapiens): 2.64
CC(C)CC(=O)N1CCC(C(=O)Nc2ccc(-c3ccc(NC(=O)C4CCN(C(=O)CC(C)C)CC4)cc3)cc2)CC1	70	–	12.2	–
O=C(Nc1ccc(-c2ccc(NC(=O)c3ccc(F)cc3)cn2)cc1)c1ccc(F)cc1	71	< 50	5.96	IC50 [8]: 17.8 µM; inhibition [7]: < 50%
CC(C)(C)OC(=O)N1CCC[C@H]1C(=O)Nc1ccc(-c2ccc(NC(=O)[C@@H]3CCCN3C(=O)OC(C)(C)C)cc2)cc1	43.5	–	–	–
O=C(Nc1ccc(F)cc1)c1ccc(-c2ccc(C(=O)Nc3ccc(F)cc3)cc2)cc1	7.92	–	–	–
SODIUM ORTHOVANAD	–	–	–	IC50 [8]: 17.8 µM; IC50 [9]: 34.7 µM
CC(C)(C)OC(=O)N1CCC(C(=O)Nc2ccc(-c3ccc(NC(=O)C4CCN(C(=O)OC(C)(C)C)CC4)cc3)cc2)CC1	71.1	< 50	9.5	inhibition [1]: < 50%; IC50 [8]: 18.2 µM; IC50 [3]: 21.2 µM; Ratio IC50 (Homo sapiens): 2.23
O=C(Nc1ccc(-c2ccc(NC(=O)C3CCN(C(=O)c4ccco4)CC3)cc2)cc1)C1CCN(C(=O)c2ccco2)CC1	94	< 50	2.34	inhibition [1]: < 50%; inhibition (CHO): Active; inhibition [10]: Active; IC50 [3]: 12.4 µM; Ratio IC50 (Homo sapiens): 5.29; inhibition [11]: Active; inhibition [6]: < 50%
O=C(Nc1ccc(-c2ccc(C(=O)Nc3ccccc3)cc2)cc1)c1ccccc1	81.2	< 50	4.61	inhibition [1]: < 50%; inhibition [7]: < 50%; inhibition [6]: < 50%
COc1ccc(C(=O)Nc2ccc(-c3ccc(NC(=O)c4ccc(OC)cc4)cc3)cc2)cc1	11.9	–	–	–
O=C(Nc1ccc(-c2ccc(NC(=O)[C@@H]3CCCN3)cc2)cc1)[C@@H]1CCCN1	0.7	–	–	–
O=C(Nc1ccc(-c2ccc(NC(=O)C3CCCCC3)cn2)cc1)C1CCCCC1	82.1	< 50	7.14	inhibition [1]: < 50%; IC50 [3]: 22.9 µM; Ratio IC50 (Homo sapiens): 3.2; inhibition [6]: < 50%
